ChEMBL document CHEMBL3259723, “Membrane active vancomycin analogues: a strategy to combat bacterial resistance” (J Med Chem, 2014)
Calls of active or inactive are those of the source. No cut-off for these calls is given here.

What was measured:
Staphylococcus aureus [1] = assay: Antibacterial activity against methicillin-resistant Staphylococcus aureus ATCC 33591 assessed as growth inhibition measured after 52 serial passages; type: functional, organism-based
Method in brief: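 Serial passage: the MIC assay is run against MRSA, then cells from the one-half-MIC well of the previous assay are harvested and inoculated into fresh yeast-dextrose broth for the next MIC assay after 24 h incubation. Repeated for […] passages; MIC plotted against passage number and fold increase in MIC determined.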

[2] = Hemolytic activity in human RBC up to 100 uM after 1 hr; type: ADME, cell-based; conditions: erythrocyte
Method in brief: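 Incubated 1 h at 37 °C, then centrifuged and supernatant A540 read. % hemolysis calculated against no-compound wells and 1 vol% Triton X-100 wells taken as 100% lysis.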

Staphylococcus aureus [3] = assay: Antibacterial activity against methicillin-resistant Staphylococcus aureus ATCC 33591 assessed as induction of cytoplasmic membrane permeabilization measured within 5 mins by propidium iodide uptake assay; type: functional, organism-based
Method in brief: (§1)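 Mid-log (6 h) cells harvested at 4 °C, washed and resuspended in PBS pH 7.2. Compound added to cells with 10 μM propidium iodide. Fluorescence (ex 535/em 617 nm) monitored 10 min at RT; the rise in PI fluorescence taken as inner membrane permeabilization.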

Enterococcus faecium [4] = assay: Antibacterial activity against vancomycin-sensitive Enterococcus faecium ATCC 19634 assessed as growth inhibition by broth microdilution method; type: functional
Method in brief: (§2)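 Broth microdilution per CLSI; compounds serially diluted in autoclaved water. Bacteria grown 6 h in suitable media, diluted to 10⁵ CFU/mL; compound added to bacterial suspension, incubated at 37 °C, OD600 read. Triplicate wells, experiment done at least twice; mean OD versus concentration sigmoidally fitted, MIC taken where OD equals no-bacteria control.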

Staphylococcus aureus [5] = assay: Antibacterial activity against methicillin-resistant Staphylococcus aureus ATCC 33591 assessed as induction of membrane depolarization measured at < 3 mins by DiSC3(5) dye-based spectrofluorometric analysis; type: functional, organism-based
Method in brief: (§3)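 Membrane potential assay with DiSC3(5): dye added to cells until maximal uptake, seen as a fluorescence minimum (about 10 min). Compounds then added and depolarization followed as the fluorescence increase over a further 10 min.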

Enterococcus faecium [6] = assay: Potency index, ratio of dalbavancin MIC90 to compound MIC for vancomycin-resistant VanA phenotype of Enterococcus faecium ATCC 51559; type: functional
Staphylococcus aureus [7] = assay: Antibacterial activity against vancomycin-intermediate-resistant Staphylococcus aureus assessed as growth inhibition by broth microdilution method; type: functional
Method in brief: (§4)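 Broth microdilution per CLSI; compounds serially diluted in sterile water, added to bacteria at 10^5 CFU/mL (diluted from 6 h cultures). Incubated at 37 °C, OD600 read. Triplicate wells, experiment done at least twice. Mean OD plotted against concentration and fitted sigmoidally; MIC taken where OD matches the no-bacteria control.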

Staphylococcus aureus [8] = assay: Antibacterial activity against methicillin-resistant Staphylococcus aureus ATCC 33591 assessed as growth inhibition by broth microdilution method; type: functional; method in brief: as §4
Staphylococcus aureus [9] = assay: Antibacterial activity against methicillin-resistant Staphylococcus aureus ATCC 33591 assessed as leakage of intracellular potassium ion at 10 uM measured for 10 mins by PBFI-AM dye-based spectrofluorometric analysis relative to control; type: functional
Method in brief: (§5)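 Mid-log (6 h) cells washed twice and resuspended in 10 mM HEPES pH 7.2 with 0.5% glucose. Signal stabilized 60 s at RT, then 1 μM PBFI-AM added and a 2 min baseline recorded before compound.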

Enterococcus faecium [10] = assay: Antibacterial activity against vancomycin-resistant VanA phenotype of Enterococcus faecium ATCC 51559 assessed as induction of cytoplasmic membrane permeabilization at 10 uM measured for 10 mins by propidium iodide uptake assay; type: functional, organism-based; method in brief: as §1
Staphylococcus aureus [11] = assay: Bactericidal activity against methicillin-resistant Staphylococcus aureus ATCC 33591 assessed as log10 reduction of bacterial count at 6 times MIC measured over 24 hrs; type: functional
Method in brief: (§6)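 MRSA in yeast-dextrose broth, starting inoculum 1.6 × 10^8 CFU/mL. […] Samples taken at 0, 1, 2, 3, 6 and 24 h, diluted 10-fold serially in saline and plated on yeast-dextrose agar. Colonies counted after 24 h at 37 °C; log10 CFU/mL reported.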

HeLa = assay: Cytotoxicity against human HeLa cells assessed as cell survival up to 100 uM after 24 hrs by MTT assay; type: cell-based
Method in brief: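 HeLa cells grown in DMEM with 10% FBS to 70–80% confluency, then exposed to serially diluted compounds for 24 h at 37 °C, 5% CO2. MTT (5 mg/mL solution) added for 3 h, formazan dissolved in DMSO, A570 read. Survival calculated relative to untreated and 10% Triton X-100 controls.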

Staphylococcus aureus [12] = assay: Bactericidal activity against methicillin-resistant Staphylococcus aureus ATCC 33591 assessed as log10 reduction of bacterial count at MIC measured over 24 hrs; type: functional; method in brief: as §6
Enterococcus faecium [13] = assay: Antibacterial activity against vancomycin-resistant VanA phenotype of Enterococcus faecium ATCC 51559 assessed as induction of membrane depolarization measured at < 3 mins by DiSC3(5) dye-based spectrofluorometric analysis; type: functional, organism-based; method in brief: as §3
Staphylococcus aureus [14] = assay: Antibacterial activity against methicillin-sensitive Staphylococcus aureus MTCC 737 assessed as growth inhibition by broth microdilution method; type: functional; method in brief: as §2
Enterococcus faecium [15] = assay: Antibacterial activity against vancomycin-resistant VanA phenotype of Enterococcus faecium ATCC 51559 assessed as leakage of intracellular potassium ion at 10 uM measured for 10 mins by PBFI-AM dye-based spectrofluorometric analysis; type: functional, organism-based; method in brief: as §5
Staphylococcus aureus [16] = assay: Bactericidal activity against methicillin-resistant Staphylococcus aureus ATCC 33591 infected in 90% human whole blood at 3.6 uM after 3 hrs; type: functional, organism-based
Method in brief: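 MRSA (30 μL of 10^6 CFU/mL in 0.9% saline) mixed with compound at 3.6 μM and 270 μL fresh human whole blood. Incubated 3 h at 37 °C.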

Enterococcus faecium [17] = assay: Antibacterial activity against vancomycin-resistant VanA phenotype of Enterococcus faecium ATCC 51559 assessed as growth inhibition by broth microdilution method; type: functional; method in brief: as §4
[18] = Hemolytic activity in human RBC up to 1000 uM after 1 hr; type: ADME, cell-based; conditions: erythrocyte
Method in brief: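 Centrifuged, supernatant A540 read. Controls: no compound and 1 vol % Triton X-100 (100% lysis); % hemolysis = (A − A0)/(Atotal − A0) × 100.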

Staphylococcus aureus [19] = assay: Antibacterial activity against methicillin-resistant Staphylococcus aureus ATCC 33591 infected in CD-1 mouse neutropenic thigh infection model assessed as reduction of bacterial burden in thigh at 12 mg/kg, iv bid administered as 12 hrs interval measured after 24 hrs; type: functional, organism-based; parameters: dose 12 mg/kg
Method in brief: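 Neutropenic mouse thigh model: about 50 μL MRSA inoculum injected into the thigh. About 1 h later, iv treatment twice at 12 h intervals with saline, vancomycin or compound at 12 mg/kg. At 24 h, thigh homogenate dilutions plated and incubated overnight at 37 °C; titer expressed as log10 CFU/g thigh.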

Structure (SMILES)	Activity (Staphylococcus aureus [1])	Activity [2]	Activity (Staphylococcus aureus [3])	MIC (Enterococcus faecium [4])	Activity (Staphylococcus aureus [5])	Ratio (Enterococcus faecium [6])	MIC (Staphylococcus aureus [7])	MIC (Staphylococcus aureus [8])	Activity (Staphylococcus aureus [9])	Activity (Enterococcus faecium [10])	log10cfu (Staphylococcus aureus [11])	Activity (HeLa)	log10cfu (Staphylococcus aureus [12])	Activity (Enterococcus faecium [13])	MIC (Staphylococcus aureus [14])	Activity (Enterococcus faecium [15])	Activity (Staphylococcus aureus [16])	MIC (Enterococcus faecium [17])	Activity [18]	Activity (Staphylococcus aureus [19])
CCCCCCCCCCCCCC[N+](C)(C)CCCNC(=O)[C@H]1NC(=O)[C@H]2NC(=O)[C@H](NC(=O)[C@@H]3NC(=O)[C@H](CC(N)=O)NC(=O)[C@H](NC(=O)[C@@H](CC(C)C)NC)[C@H](O)c4ccc(c(Cl)c4)Oc4cc3cc(c4O[C@@H]3O[C@H](CO)[C@@H](O)[C@H](O)[C@H]3O[C@H]3C[C@](C)(N)[C@H](O)[C@H](C)O3)Oc3ccc(cc3Cl)[C@H]2O)c2ccc(O)c(c2)-c2c(O)cc(O)cc21.O=C([O-])C(F)(F)F	Active	Non-toxic	Dose-dependent effect	0.12 µM	Dose-dependent effect	25	0.36 µM	0.65 µM	Active	Active	>5	Non-toxic	>5	Dose-dependent effect	1.25 µM	Active	Active	0.7 µM		
CCCCCCCC[N+](C)(C)CCCNC(=O)[C@H]1NC(=O)[C@H]2NC(=O)[C@H](NC(=O)[C@@H]3NC(=O)[C@H](CC(N)=O)NC(=O)[C@H](NC(=O)[C@@H](CC(C)C)NC)[C@H](O)c4ccc(c(Cl)c4)Oc4cc3cc(c4O[C@@H]3O[C@H](CO)[C@@H](O)[C@H](O)[C@H]3O[C@H]3C[C@](C)(N)[C@H](O)[C@H](C)O3)Oc3ccc(cc3Cl)[C@H]2O)c2ccc(O)c(c2)-c2c(O)cc(O)cc21.O=C([O-])C(F)(F)F	Active		Dose-dependent effect	0.15 µM	Dose-dependent effect		0.4 µM	0.31 µM	43%	Active	3	Non-toxic	8	Dose-dependent effect	0.31 µM	Active	Active	12.5 µM	Non-toxic	Active
